Source: ChEMBL document CHEMBL1158527, “Identification of novel allosteric nonpeptidergic inhibitors of the human cytomegalovirus-encoded chemokine receptor US28” (Bioorg Med Chem, 2010)

Legend:
[1] = Displacement of [125I]CCL5 from HCMV US28 receptor; set-up: species or system Human betaherpesvirus 5
Summary of the method: (§1)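 Allosteric inhibition of chemokine binding to US28 was measured by ¹²⁵I-CCL5 radioligand binding. IC50 values (mean and interval) came from competition curves. Single-point data give percent inhibition of CCL5 binding at 10 µM compound. All runs were in triplicate and repeated at least three times.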

[2] = Activity at HCMV US28 receptor assessed as receptor-mediated inositol phosphate response; set-up: species or system Human betaherpesvirus 5
Summary of the method: (§2)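 Compounds were tested against ligand-independent (constitutive) US28-driven inositol phosphate production, measured as InsP accumulation. EC50 values (mean and interval) came from dose–response curves. Single-point data give percent inhibition of constitutive signaling at 10 µM compound. All runs were in triplicate and repeated at least three times.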

Human betaherpesvirus 5 [3] = test: Activity at HCMV US28 receptor assessed as receptor-mediated inositol phosphate response at 10 uM; summary of the method: as §2
Human betaherpesvirus 5 [4] = test: Displacement of [125I]CCL5 from HCMV US28 receptor at 10 uM; summary of the method: as §1

Row | SMILES | IC50 [1] [µM] | EC50 [2] [µM] | Activity (Human betaherpesvirus 5 [3]) [%] | Activity (Human betaherpesvirus 5 [4]) [%]
1 | CN1CCN(C2c3ccccc3CC2Cc2ccc(Cl)cc2Cl)CC1 (stereo not drawn) | 8.1 | 12.1 | – | –
2 | CN1[C@@H]2CC[C@H]1C[C@@H](OC1c3ccccc3CCc3ccccc31)C2 | – | – | 0 | 15
3 | NC(CCc1ccccc1)c1ccc(Cl)c(Cl)c1 (stereo not drawn) | – | – | 34 | 5
4 | OCCN1CCN(CCCN2Cc3ccccc3CCc3ccccc32)CC1 | 1.6 | – | – | –
5 | OC1(c2ccc(Cl)cc2)CCN(CCCN(Cc2ccccc2)c2ccccc2)CC1 | 4.1 | 3 | – | –
6 | CCN1CCN(C2=Nc3cc(Cl)ccc3Nc3ccccc32)CC1 | 3.8 | – | 16 | –
7 | OC1(c2ccc(Cl)cc2)CCN(CCCN2Cc3ccccc3CCc3ccccc32)CC1 | 0.7 | 4.7 | – | –
8 | CN1CCN(C2=Nc3cc(Cl)ccc3Sc3ccccc32)CC1 | – | – | 0 | 47
9 | CN1CCN(CCC(=O)N2Cc3ccccc3CCc3ccccc32)CC1 | > 100 | – | 0 | –
10 | OC1(c2ccc(Cl)cc2)CCN(CCOC(c2ccccc2)c2ccccc2)CC1 | 2.1 | 3.5 | – | –
11 | CN1CCN(CCCN2Cc3ccccc3CCc3ccccc32)CC1 | 4.9 | – | 3 | –
12 | Cc1ccc(CC2Cc3ccccc3C2N)c(C)c1 (stereo not drawn) | 17.7 | 13.7 | – | –
13 | NCC1(c2ccc(Cl)cc2)CCN(CCCN2Cc3ccccc3CCc3ccccc32)CC1 | 1.6 | 7.6 | – | –
14 | O=C(CCN1CCN(CCO)CC1)N1Cc2ccccc2CCc2ccccc21 | > 100 | – | 0 | –
15 | CC(Cc1cccc(C(F)(F)F)c1)NCC=C(c1ccc(F)cc1)c1ccc(F)cc1 (stereo not drawn) | – | – | 38 | 39
16 | N/C(CCN1C2CCC1CC(OC1c3ccccc3CCc3ccccc31)C2)=N\O (stereo not drawn) | – | – | 0 | 0
17 | CC(Cc1ccc(Cl)cc1)NCCC1=C2C=CC=CC2Sc2ccccc21 (stereo not drawn) | 2.6 | – | 21 | –
18 | CCc1ccccc1C1(OCCN(C)Cc2cccc(C)c2)CCCCC1C (stereo not drawn) | 12.9 | – | 10 | –
19 | COc1ccc(CC2Cc3ccccc3C2N)cc1 (stereo not drawn) | > 100 | > 100 | – | –
20 | NC1c2ccccc2CCC1Cc1ccc(Cl)cc1Cl (stereo not drawn) | 8.5 | 12.6 | – | –
21 | NC1c2ccccc2CCCC1Cc1ccc(Cl)cc1Cl (stereo not drawn) | 11.8 | – | 26 | –
22 | OC1(c2ccc(Cl)cc2)CCN(CCCN(Cc2ccc(Cl)cc2)c2ccccc2)CC1 | 5.7 | 5.5 | – | –
23 | CCN1C2CCC1CC(OC1c3ccccc3CCc3ccccc31)C2 (stereo not drawn) | – | – | 0 | 7

Row | SMILES | IC50 [1] [µM] | EC50 [2] [µM] | Activity (Human betaherpesvirus 5 [3]) [%] | Activity (Human betaherpesvirus 5 [4]) [%]
24 | Clc1ccc(CC2Cc3ccccc3C2NCc2ccccc2)c(Cl)c1 (stereo not drawn) | > 100 | > 100 | – | –
25 | NC1c2ccccc2CC1Cc1ccc(Cl)cc1Cl (stereo not drawn) | 9.5 | 11.1 | – | –
26 | CCN1CCN(C2=Nc3cc(Cl)ccc3Oc3ccccc32)CC1 | – | – | 0 | 38
27 | COc1ccc(CC2Cc3ccccc3C2N)cc1C (stereo not drawn) | 59.7 | 16.4 | – | –
28 | CCN1CCC[C@H]1CNC(=O)c1c(OC)ccc(I)c1O [IOLOPRIDE] | 0.3 | – | – | –
29 | CC(=O)Nc1ccc(CC2Cc3ccccc3C2N)cc1 (stereo not drawn) | > 100 | > 100 | – | –
30 | OC1(c2ccc(Cl)cc2)CCCN(CCCN2Cc3ccccc3CCc3ccccc32)C1 (stereo not drawn) | 0.9 | 3.9 | – | –
31 | CSc1ccc2c(c1)C(OCCN1CCC(O)(c3ccc(Cl)cc3)CC1)Cc1ccccc1S2 (stereo not drawn) | 12.4 | 7.1 | – | –
32 | Clc1ccc(CC2Cc3ccccc3C2N2CCN(c3ccccc3)CC2)c(Cl)c1 (stereo not drawn) | > 100 | > 100 | – | –
33 | c1ccc(CCN2C3CCC2CC(OC2c4ccccc4CCc4ccccc42)C3)cc1 (stereo not drawn) | 11.9 | 4.3 | – | –
34 | OC1(c2ccc(Cl)cc2)CCN(C2c3ccccc3CC2Cc2ccc(Cl)cc2Cl)CC1 (stereo not drawn) | 11 | 6 | – | –
35 | CC(Cc1cccc(C(F)(F)F)c1)NCCc1c2ccccc2nc2ccccc12 (stereo not drawn) | 5.5 | – | 34 | –
36 | CC(Cc1ccccc1)NCCC1c2ccccc2CCc2ccccc21 (stereo not drawn) | 3.7 | 5.2 | – | –
37 | N=C(N)NCCN1C2CCC1CC(OC1c3ccccc3CCc3ccccc31)C2 (stereo not drawn) | – | – | 0 | 34
38 | C1=Cc2ccccc2C(OC2CC3CCC(C2)N3C2CCCCC2)c2ccccc21 (stereo not drawn) | 8.3 | 5.8 | – | –
39 | CC(Cc1ccccc1)NCCC1c2ccccc2-c2ccccc21 (stereo not drawn) | 5.2 | 10.9 | – | –
40 | CC(Cc1ccccc1)NCC=C1c2ccccc2CCc2ccccc21 (stereo not drawn) | 4.2 | – | 39 | –
41 | c1ccc(CN2C3CCC2CC(OC2c4ccccc4CCc4ccccc42)C3)cc1 (stereo not drawn) | 10.5 | 8.8 | – | –
42 | OCCCCN1CCN(/C(=C/c2cccc(Cl)c2)c2ccccc2)CC1 | – | – | 0 | 13
43 | CN1CCN(C2=Nc3ccccc3Oc3ccc(Cl)cc32)CC1 | – | – | 0 | 13
44 | CCCCCCCCN1C2CCC1CC(OC1c3ccccc3CCc3ccccc31)C2 (stereo not drawn) | 5.6 | 4.9 | – | –
45 | CCCN1C2CCC1CC(OC1c3ccccc3C=Cc3ccccc31)C2 (stereo not drawn) | – | – | 0 | 18
46 | NC(CCc1ccc(Cl)c(Cl)c1)c1ccc(Cl)c(Cl)c1 (stereo not drawn) | 7.5 | 11.7 | – | –

Row | SMILES | IC50 [1] [µM] | EC50 [2] [µM] | Activity (Human betaherpesvirus 5 [3]) [%] | Activity (Human betaherpesvirus 5 [4]) [%]
47 | OC1(c2ccc(Cl)cc2)CCN(CCCC(c2ccc(F)cc2)c2ccc(F)cc2)CC1 | 3 | 5.2 | – | –
48 | CN1CCN(/C(=C/c2cccc(Cl)c2)c2ccccc2)CC1 | – | – | 20 | 13
49 | OC1(c2ccc(Cl)cc2)CCN(CCCN(Cc2ccccc2)c2ccc(Cl)cc2)CC1 | 1.8 | 5 | – | –
50 | CN1CCN(C2Cc3ccccc3Sc3ccc(Cl)cc32)CC1 (stereo not drawn) [CLOROTEPINE] | 4.9 | 12.1 | – | –
51 | NCC(OC(c1ccccc1)c1ccc(Cl)cc1Cl)c1ccccc1 (stereo not drawn) | 9.2 | 10.2 | – | –
52 | CSc1ccc2c(c1)C(N1CCN(C)CC1)Cc1ccccc1S2 (stereo not drawn) [METITEPINE] | 0.41 | 7.6 | – | –
53 | Clc1cccc(/C=C(\c2ccccc2)N2CCN(CCCCc3ccccc3)CC2)c1 | – | – | 18 | 47
54 | CN1CCN(C2=Nc3cc(Cl)ccc3Oc3ccccc32)CC1 | – | – | 22 | 19
55 | N#CC(CCCN1CCC(O)(c2ccc(Cl)cc2)CC1)(c1ccccc1)c1ccccc1 [BERLEX COMPOUND] | 4.9 | 6.3 | – | –
56 | OC1(c2ccc(Cl)cc2)CCN(CCOC(c2ccccc2)c2ccc(F)cc2)CC1 (stereo not drawn) | 2.3 | 4.6 | – | –
57 | C=C[C@H]1CN2CC[C@@H]1C[C@H]2C(OC(=O)c1ccc(C)cc1)c1ccnc2ccccc12 (stereo partly drawn) | 0.3 | – | – | –
58 | CC(C)N1C2CCC1CC(OC1c3ccccc3C=Cc3ccccc31)C2 (stereo not drawn) | – | – | 3 | 13
59 | CC(C)(C)c1ccc(C(OC(CN)c2ccccc2)c2ccccc2)cc1 (stereo not drawn) | 8.2 | 8.4 | – | –
60 | CCCCN1CCN(C2=Nc3cc(Cl)ccc3Nc3ccccc32)CC1 | 4.7 | – | 19 | –
61 | CN1CCN(C2=Nc3cc(Cl)ccc3Nc3ccccc32)CC1 | – | – | 11 | 47
62 | CC(Cc1ccccc1)NCC=C1c2ccccc2-c2ccccc21 (stereo not drawn) | 7 | – | 42 | –
63 | COc1ccccc1CC1Cc2ccccc2C1N (stereo not drawn) | 37.3 | 42.7 | – | –
64 | CN1CCN(C2=Nc3ccccc3Sc3ccc(Cl)cc32)CC1 | – | – | 0 | 28
65 | COc1ccc(CC2Cc3ccccc3C2N)c(OC)c1 (stereo not drawn) | > 100 | > 100 | – | –
66 | Clc1ccc(C2=CCN(C3c4ccccc4CC3Cc3ccc(Cl)cc3Cl)CC2)cc1 (stereo not drawn) | > 100 | > 100 | – | –
67 | NC1c2ccccc2CC1Cc1ccccc1 (stereo not drawn) | 80.6 | > 100 | – | –
68 | Clc1ccc(CC2Cc3ccccc3C2N2CCCCC2)c(Cl)c1 (stereo not drawn) | 13.4 | 2.6 | – | –
